From ChEMBL document CHEMBL4513216, “Probing the Open Global Health Chemical Diversity Library for Multistage-Active Starting Points for Next-Generation Antimalarials” (ACS Infect Dis, 2020)

Assay: Toxicity liver stage against HepG2, at 10uM
Type: cell-based
Parameters: test concentration 10 uM, cell line HepG2-A16-CD81EGFP
Conditions: human, HepG2-A16-CD81EGFP cells; read-out: INHIBITION
In short: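 Uninfected HepG2-A16-CD81EGFP cells, 3 × 10^3 per well, 1536-well, plated on prespotted compound at 10 μM final, parasite-free screening media added to match infected plates; puromycin 10 μM positive, DMSO 0.5% negative; run in parallel with 48 h PbLuc assay at 37 °C, 5% CO2; viability by CellTiter-Glo luminescence, normalized to controls.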
`Cc1nnc(NC(=O)NCC(C)N2CCOCC2)s1` (configuration not stated) gave a cytotoxicity at 10 µM of -10.6%. `Cc1cc(C)nc(C2CCN(c3ccncn3)C2)n1` (configuration not stated) gave a cytotoxicity at 10 µM of -0.419%. Work on `COc1ccccc1CC(C)N(C)CCS(C)(=O)=O` (configuration not stated) yielded a cytotoxicity at 10 µM of 7.57%. `O=C(O)c1nnn(-c2cccc(C(F)(F)F)c2)c1-c1ccncc1` gave a cytotoxicity at 10 µM of 4.76%. In the case of `Cc1nc(C)n(CC2CCCN(Cc3ncc(C(C)(C)C)o3)C2)n1` (configuration not stated), the cytotoxicity at 10 µM was -5.95%. With `CN(C)[C@H]1CCCCN(C(=O)c2cccc(N3CCS(=O)(=O)CC3)c2)C1` the cytotoxicity at 10 µM was 2.45%. `Cc1noc2ncc(C(=O)NCC3CCCO3)cc12` (configuration not stated) showed a cytotoxicity at 10 µM of -10.2%. With `O=C(CCc1ccc2c(c1)CCO2)Nc1nnn[nH]1` the cytotoxicity at 10 µM was 0.301%. `CCS(=O)(=O)N1CCC(c2nnc(CN3CCCCC3)n2C)CC1` showed a cytotoxicity at 10 µM of -6.03%. `CCn1cnnc1C1CCN(C(=O)c2ccccc2OC)CC1` gave a cytotoxicity at 10 µM of -8.62%. `COc1ccc(F)c(CN2CCC3(CCC(=O)N(CC(N)=O)C3)CC2)c1` gave a cytotoxicity at 10 µM of 12%. Work on `CC1COCCN1Cc1noc(C(C)(C)C)n1` (configuration not stated) yielded a cytotoxicity at 10 µM of 5.67%. Molecule `CCC1(CC)Cc2ccccc2-c2nc(NCCO)[nH]c(=O)c21` has a cytotoxicity at 10 µM of -7.17%. Molecule `O=C(NCCN1CCCCC1)c1ccn(-c2ccccc2)n1` has a cytotoxicity at 10 µM of 7.53%. Molecule `O=C(Nc1cccc(CN2CCOC2=O)c1)N1CCCC1` has a cytotoxicity at 10 µM of -3.54%. For `CNC(=O)C1Cn2ccnc2C2(CCN(Cc3nccs3)CC2)O1` (configuration not stated), the cytotoxicity at 10 µM was -67.2%. Work on `Cc1cnn(C2CCCN(C(=O)c3ccccc3-n3cnnn3)C2)c1` (configuration not stated) yielded a cytotoxicity at 10 µM of -6.92%. Molecule `Cc1ncc(CN(C)C(=O)Nc2cccc(CN3CCOC3=O)c2)s1` has a cytotoxicity at 10 µM of -2.27%. Molecule `CN(Cc1ccncc1)C(=O)NC1CCCN(c2ncccn2)C1` (configuration not stated) has a cytotoxicity at 10 µM of -14%. Work on `CCc1nc2n(n1)CC(NCc1cnn(-c3ccccc3)n1)CC2` (configuration not stated) yielded a cytotoxicity at 10 µM of -3.01%. In the case of `O=C(Cn1ccnc1)N1C[C@@H]2CC[C@H](Oc3cccc(F)c3)[C@@H]2C1`, the cytotoxicity at 10 µM was -18%. `O=S1(=O)CCC(S(=O)(=O)c2cccc(S(=O)(=O)N3CCOCC3)c2)C1` (configuration not stated) gave a cytotoxicity at 10 µM of 3.42%. With `Clc1snnc1CN1CCCC1Cn1cncn1` (configuration not stated) the cytotoxicity at 10 µM was -20.7%. Work on `O=C(c1ccc(Cl)cc1-n1cnnn1)N1CCC2(CC1)OCCO2` yielded a cytotoxicity at 10 µM of 3.51%. For `Fc1ccc(CN2CCO[C@H]3[C@H](OCc4ccncc4)CC[C@@H]32)cc1`, the cytotoxicity at 10 µM was -26.7%. In the case of `c1ccc(Cc2nc(CNCCn3cccn3)cs2)cc1`, the cytotoxicity at 10 µM was -2.79%. Work on `CCOCC1CN(C(=O)C2=CCCC2)Cc2cnn(CC)c21` (configuration not stated) yielded a cytotoxicity at 10 µM of 0.565%. With `Cc1nnc(C(C)NCC2(c3ccc(Cl)cc3)CCOCC2)o1` (configuration not stated) the cytotoxicity at 10 µM was -1.47%. Molecule `CC(NS(C)(=O)=O)C(=O)N(C)Cc1cnn(-c2ccc(F)cc2)c1` (configuration not stated) has a cytotoxicity at 10 µM of -7.94%. Work on `O=C(c1cccc(=O)[nH]1)N(Cc1ccsc1)CC1CCCO1` (configuration not stated) yielded a cytotoxicity at 10 µM of -11.5%. Work on `CC(C)c1nccc([C@@H]2C[C@@H]3CCN(Cc4ccoc4)C[C@H]3O2)n1` yielded a cytotoxicity at 10 µM of -7.47%. `CSCC(C)(O)CNC(=O)c1cccc(Cl)c1Cl` (configuration not stated) showed a cytotoxicity at 10 µM of 0.126%. Molecule `CC(C)(C)c1nnc(CN2CCCC2c2noc(C3CC3)n2)o1` (configuration not stated) has a cytotoxicity at 10 µM of -2.75%. `CC(C)Nc1cc(N2CCCC3(CN(C)C(=O)O3)C2)ncn1` (configuration not stated) gave a cytotoxicity at 10 µM of -53%. `COCCNC(=O)[C@@]12CCO[C@@H]1CCN(Cc1ccncc1)C2` gave a cytotoxicity at 10 µM of -77.3%. For `Cc1ccc(CN2CCc3ncnc(-c4ccncc4)c3CC2)o1`, the cytotoxicity at 10 µM was -1.19%. For `O=C(COCC1CC1)N1CCCC(n2cccn2)C1` (configuration not stated), the cytotoxicity at 10 µM was 4.6%.
